Measured values taken from article PMC4464950 (Dalton transactions (Cambridge, England : 2003), 2015).

Key:
RNase A = target: T1, RNase A (Bos taurus, UniProt P61823); assay: ESI-MS metallodrug-protein interaction, RNase; assay type: binding; conditions: 3:1 metal/protein, 24 h RT, 20 mM ammonium acetate pH 6.8
T1 sequence (P61823 27-150): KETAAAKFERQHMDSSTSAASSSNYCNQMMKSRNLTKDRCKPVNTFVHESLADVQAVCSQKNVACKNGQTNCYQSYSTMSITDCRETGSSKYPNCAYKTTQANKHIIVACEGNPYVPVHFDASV
In short: (§1)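 Each protein (100 µM) in 20 mM ammonium acetate, pH 6.8, was mixed with test compound at a 3:1 metal/protein ratio and held 24 h at RT. Samples were diluted 20-fold with water and infused directly at 5 µl/min into an ESI Orbitrap (spray 3.1 kV, capillary 45 V, 220 °C, resolution 100,000 at m/z 400). Monoisotopic and average masses were obtained by deconvolution.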

cytochrome c = cytochrome c (Equus caballus, UniProt P00004); assay: ESI-MS metallodrug-protein interaction, cytochrome c; assay type: binding; conditions: 3:1 metal/protein, 24 h RT, 20 mM ammonium acetate pH 6.8
cytochrome c, sequence (P00004 whole entry): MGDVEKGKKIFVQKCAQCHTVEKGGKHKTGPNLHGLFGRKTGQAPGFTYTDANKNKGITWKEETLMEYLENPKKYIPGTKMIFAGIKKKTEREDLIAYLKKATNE
In short: as §1

[1] = tested on: HCT116 (colon carcinoma) cells; assay: Trypan blue exclusion cell growth inhibition, HCT116; assay type: cell-based, human
In short: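 HCT116 cells were grown in RPMI 1640 + 10% FBS at 37 °C, humidified 5% CO2, and seeded at 1 × 10⁴ cells/well with test compound. After 48 h, cells were mixed 1:1 with 0.4% trypan blue and counted on a haemocytometer, in triplicate. Points are means of four samples over three experiments. IC50/IC75/IC90 came from sigmoidal fits. Selectivity = IC50 in […] ÷ IC50 in cancer cells.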

plasmid (pBR322) DNA = assay: Electrophoresis mobility shift assay with plasmid DNA; assay type: binding; conditions: metal/DNAbp ratios 0.25-2.0; 37 °C, 20 h
In short: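 pBR322 plasmid DNA (20 µg/mL) in 5 mM Tris/HCl, 50 mM NaClO4, pH 7.39, was incubated with test compound at metal complex:DNA bp ratios of […], 37 °C, 20 h, in the dark. Free DNA and cisplatin-treated DNA served as controls. Samples ran on 1% agarose in TAE, 80 V for 1.5 h, then were GelRed-stained 30 min.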

**Q.** Which “Interaction with RNase (ESI-MS adducts)” value (RNase A) does the source give for `Cc1ccc(C(C)C)cc1.Cc1ccc(C(C)C)cc1.[Cl][Ru][Cl].[Cl][Ru][Cl]` [a (Ru), [Ru(p-cymene)Cl(µ-Cl)]2] here?
**A.** protein binding of a Ru(p-cymene) fragment

**Q.** And the “Interaction with cytochrome c (ESI-MS adducts)” value (cytochrome c)?
**A.** protein binding of a Ru(p-cymene) fragment

**Q.** What about the “IC75 HCT116” value ([1]; 48 h incubation, compounds dissolved in DMSO (1%), Trypan blue) of the same compound?
**A.** 313.3 ± 7.1 µM

**Q.** What about the “Calculated tumour selectivity (IC50 L929/IC50 HCT116)” value ([1]; IC50 normal cells divided by IC50 cancer cells) of the same compound?
**A.** 3.3

**Q.** And the “Effect on mobility of supercoiled form (Form I) of plasmid DNA” value (plasmid (pBR322) DNA)?
**A.** did not affect the mobility
